Laboratory results reported in ChEMBL document CHEMBL1142542, “Synthesis, mechanistic studies, and anti-proliferative activity of glutathione/glutathione S-transferase-activated nitric oxide prodrugs” (Bioorg Med Chem, 2008).

Assays:
[1] = target: T1, Glutathione S-transferase Mu 1 (Homo sapiens) (UniProt P09488); assay: Specific activity of human recombinant Glutathione S-transferase Mu 1 at 50 uM by spectrophotometric analysis in presence of glutathione
T1 sequence (whole entry): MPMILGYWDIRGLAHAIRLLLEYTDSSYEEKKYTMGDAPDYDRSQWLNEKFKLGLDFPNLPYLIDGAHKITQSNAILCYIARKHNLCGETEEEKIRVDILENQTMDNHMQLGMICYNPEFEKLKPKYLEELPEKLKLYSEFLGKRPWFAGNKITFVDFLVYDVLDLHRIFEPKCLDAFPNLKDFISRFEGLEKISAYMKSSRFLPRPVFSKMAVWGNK
Method in brief: (§1)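 Reaction of 1 mL held 0.1 M phosphate buffer pH 7.4, 1 mM GSH, 50 μM compound and a catalytic amount of GST. GSTA1-1 and GSTM1-1 were purified recombinant enzymes; GSTP1-1 was purified in-house. Enzymes were first checked for activity with CDNB. Reaction started by adding compound, and the absorbance decrease at its maximum was followed at 37 °C. Specific activity came from the change in extinction coefficient.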

[2] = target: T2, Glutathione S-transferase A1 (Homo sapiens) (UniProt P08263); assay: Specific activity of human recombinant Glutathione S-transferase A1 at 50 uM by spectrophotometric analysis in presence of glutathione relative to O2-(2,4-dinitrophenyl) 1-[(4-ethoxycarbonyl)piperazin-1-yl]diazen-1-ium-1,2-diolate; method in brief: as §1
T2 sequence (whole entry): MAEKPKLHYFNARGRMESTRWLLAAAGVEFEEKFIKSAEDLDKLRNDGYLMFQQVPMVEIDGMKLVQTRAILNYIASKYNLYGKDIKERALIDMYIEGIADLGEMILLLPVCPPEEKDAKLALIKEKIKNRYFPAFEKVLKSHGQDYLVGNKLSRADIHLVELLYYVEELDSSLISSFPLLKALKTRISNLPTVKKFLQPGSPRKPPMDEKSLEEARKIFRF

[3] = target: Glutathione S-transferase P (Homo sapiens) (UniProt P09211); assay: Specific activity of human Glutathione S-transferase P at 50 uM by spectrophotometric analysis in presence of glutathione relative to O2-(2,4-dinitrophenyl) 1-[(4-ethoxycarbonyl)piperazin-1-yl]diazen-1-ium-1,2-diolate; method in brief: as §1
[4] = target: T1, Glutathione S-transferase Mu 1 (Homo sapiens); assay: Specific activity of human recombinant Glutathione S-transferase Mu 1 at 50 uM by spectrophotometric analysis in presence of glutathione relative to O2-(2,4-dinitrophenyl) 1-[(4-ethoxycarbonyl)piperazin-1-yl]diazen-1-ium-1,2-diolate; method in brief: as §1
[5] = target: T2, Glutathione S-transferase A1 (Homo sapiens); assay: Specific activity of human recombinant Glutathione S-transferase A1 at 50 uM by spectrophotometric analysis in presence of glutathione; method in brief: as §1
[6] = target: Glutathione S-transferase P (Homo sapiens) (UniProt P09211); assay: Specific activity of human Glutathione S-transferase P at 50 uM by spectrophotometric analysis in presence of glutathione; method in brief: as §1
HL-60 = assay: Antiproliferative activity against human HL-60 cells after 72 hrs by MTT assay; format: functional, cell-based; conditions: HL-60, 72 h
Method in brief: (§2)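 MTT (CellTiter 96) proliferation assay. Seeded at 10⁴ per well and grown 24 h, then given rising compound concentrations in PBS (from 10 mM DMSO stocks) for 72 h. Six repeats per concentration, at least two independent experiments; IC50 reported.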

[7] = Antiproliferative activity against human 786O cells after 72 hrs by MTT assay; format: functional, cell-based; conditions: 786-0, 72 h
[8] = Antiproliferative activity against human HCT 116 cells after 72 hrs by MTT assay; format: functional, cell-based; conditions: HCT-116, 72 h
[9] = Stability assessed as nitric oxide release in 0.1 M phosphate buffer at pH 7.4 at 100 to 150 nM measured per mole in presence of glutathione by chemiluminescence analysis; format: physicochemical
TK-10 = assay: Antiproliferative activity against human TK-10 cells after 72 hrs by MTT assay; format: functional, cell-based; conditions: TK-10, 72 h
Caco-2 = assay: Antiproliferative activity against human Caco-2 cells after 72 hrs by MTT assay; format: functional, cell-based; conditions: Caco-2, 72 h
[10] = Antiproliferative activity against human H838 cells after 72 hrs by MTT assay; format: functional, cell-based; conditions: NCI-H838, 72 h
OVCAR-5 = assay: Antiproliferative activity against human OVCAR5 cells after 72 hrs by MTT assay; format: functional, cell-based; conditions: OVCAR-5, 72 h
A549 = assay: Antiproliferative activity against human A549 cells after 72 hrs by MTT assay; format: functional, cell-based; conditions: A549, 72 h; method in brief: as §2
[11] = Antiproliferative activity against human BJ-5ta cells after 72 hrs by MTT assay; format: cell-based; conditions: hTERT-BJ
Method in brief: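 10⁴ cells per well, allowed 24 h growth, then exposed 72 h to increasing concentrations added in PBS from 10 mM DMSO stocks. MTT proliferation read-out. Each concentration in six repeats, at least two independent experiments; IC50.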

OVCAR-3 = assay: Antiproliferative activity against human OVCAR-3 cells after 72 hrs by MTT assay; format: functional, cell-based; conditions: OVCAR-3, 72 h
[12] = Antiproliferative activity against human UO-30 cells after 72 hrs by MTT assay; format: functional, cell-based; conditions: UO-30, 72 h
U-937 = assay: Antiproliferative activity against human U937 cells after 72 hrs by MTT assay; format: functional, cell-based; conditions: U-937, 72 h
Method in brief: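 Cells seeded at 10⁴ per well and grown 24 h, then exposed 72 h to increasing drug concentrations diluted in PBS from 10 mM DMSO stocks. Growth read by MTT assay. Six repeats per concentration, at least two independent experiments; IC50 reported.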

[13] = Antiproliferative activity against HREpC cells after 72 hrs by MTT assay; format: cell-based; conditions: Homo sapiens
Method in brief: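 Seeded at 10⁴ per well and grown 24 h before dosing. Compounds came from 10 mM DMSO stocks and were diluted in PBS to increasing concentrations. Exposure was 72 h, with MTT growth read-out. Six repeats per concentration, at least two independent experiments; IC50.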

HT-29 = assay: Antiproliferative activity against human HT-29 cells after 72 hrs by MTT assay; format: functional, cell-based; conditions: HT-29, 72 h
PC-3 = assay: Antiproliferative activity against human PC-3 cells after 72 hrs by MTT assay; format: functional, cell-based; conditions: PC-3, 72 h; method in brief: as §2
[14] = Antiproliferative activity against human H441 cells after 72 hrs by MTT assay; format: functional, cell-based; conditions: NCI-H441, 72 h
HCT-15 = assay: Antiproliferative activity against human HCT-15 cells after 72 hrs by MTT assay; format: functional, cell-based; conditions: HCT-15, 72 h
[15] = Antiproliferative activity against human H1395 cells after 72 hrs by MTT assay; format: functional, cell-based; conditions: NCI-H1395, 72 h
[16] = Chemical stability assessed as half life in 0.1 M phosphate buffer at 33 uM at pH 7.4 in presence of glutathione; format: physicochemical; conditions: gsh, pH 7.4, 33 µM

Glutathione S-transferase P (Homo sapiens), sequence (P09211 2-210 limits assumed): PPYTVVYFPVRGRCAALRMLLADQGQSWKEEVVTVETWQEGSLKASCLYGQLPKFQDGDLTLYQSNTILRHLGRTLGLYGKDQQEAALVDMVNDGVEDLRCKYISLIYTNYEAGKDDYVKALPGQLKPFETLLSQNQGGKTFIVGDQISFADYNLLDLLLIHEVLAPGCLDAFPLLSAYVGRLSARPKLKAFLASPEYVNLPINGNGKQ

Compound	Activity [1] [µmol/min/mg]	Activity [2]	Activity [3]	Activity [4]	Activity [5] [µmol/min/mg]	Activity [6] [µmol/min/mg]	IC50 (HL-60) [nM]	IC50 [8] [nM]	Activity [9] [mol/mol]	IC50 (A549) [nM]	IC50 (U-937) [nM]	IC50 (PC-3) [nM]	IC50 [14] [nM]	IC50 (HCT-15) [nM]	further results
CCOC(=O)N1CCCN(/[N+]([O-])=N/Oc2ccc([N+](=O)[O-])cc2[N+](=O)[O-])CC1	38	0.25	0.12	0.3	16.8	0.16	–	–	–	–	–	–	–	–	–
CCOC(=O)N1CCN(/[N+]([O-])=N/Oc2ccc([N+](=O)[O-])cc2[N+](=O)[O-])CC1	126	1	1	1	66.3	1.36	200	700	1.7	1500	300	1100	1000	600	IC50 [7]: 800 nM; IC50 (TK-10): 500 nM; IC50 (Caco-2): 2600 nM; IC50 [10]: 4300 nM; IC50 (OVCAR-5): 1000 nM; IC50 [11]: 10000 nM; IC50 (OVCAR-3): 800 nM; IC50 [12]: 900 nM; IC50 [13]: 11300 nM; IC50 (HT-29): 800 nM; IC50 [15]: 800 nM
CCOC(=O)N1CC(C)N(/[N+]([O-])=N/Oc2ccc([N+](=O)[O-])cc2[N+](=O)[O-])CC1C (stereo unspecified)	49	0.27	0.1	0.39	17.6	0.14	–	–	–	–	–	–	–	–	–
COC(=O)N1CCN(/[N+]([O-])=N/Oc2ccc([N+](=O)[O-])cc2[N+](=O)[O-])CC1	102	0.68	0.72	0.81	45.1	0.98	–	–	–	–	–	–	–	–	–
CCCOC(=O)N1CCN(/[N+]([O-])=N/Oc2ccc([N+](=O)[O-])cc2[N+](=O)[O-])CC1	126	0.89	0.88	1	59	1.2	1400	1500	2	2400	700	2000	2400	1300	t1/2 [16]: 27 min
CCOC(=O)N1CCN(/[N+]([O-])=N/Oc2ccc([N+](=O)[O-])cc2[N+](=O)[O-])CC1C (stereo unspecified)	112	0.84	0.85	0.89	55.5	1.15	–	–	–	–	–	–	–	–	–
CCOC(=O)N1C(C)CN(/[N+]([O-])=N/Oc2ccc([N+](=O)[O-])cc2[N+](=O)[O-])CC1C (stereo unspecified)	172	1.06	0.86	1.36	70.3	1.17	4700	9500	1.75	> 10000	4900	> 10000	8100	8200	IC50 (OVCAR-3): 4900 nM; t1/2 [16]: 26 min
CCOC(=O)N1CCN(/[N+]([O-])=N/Oc2ccc([N+](=O)[O-])cc2[N+](=O)[O-])C(C)C1 (stereo unspecified)	110	0.71	0.65	0.87	47	0.88	–	–	–	–	–	–	–	–	–
